Results published in ChEMBL document CHEMBL2396604, “Synthesis and structure activity relationship of tetrahydroisoquinoline-based potentiators of GluN2C and GluN2D containing N-methyl-D-aspartate receptors” (J Med Chem, 2013).
pEC50: −log10 of the molar value. The source made the active and inactive calls. No cut-off for these calls is given here.

Legend:
[1] = biological target: Glutamate NMDA receptor; Grin1/Grin2a (Rattus norvegicus) (UniProt P35439+Q00959); experiment: Activity at rat recombinant GluN1/GluN2A receptor expressed in Xenopus oocytes assessed as potentiation of glycine/glutamate-induced effect at 100 uM by two-electrode voltage clamp technique relative to control; format: cell-based; settings: Oocyte
In short: (§1)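 Two-electrode voltage clamp of oocytes at -40 mV, 2–5 days after cRNA injection. Bath solution (mM) 90 NaCl, 1.0 KCl, 0.5 BaCl₂, 0.005 EDTA, 10 HEPES, pH 7.4, 23°C. Compound applied with 100 µM glutamate plus 30 µM glycine; DMSO 0.05–0.5% final. Current expressed as percent of response without compound. For GluN2A, some oocytes were pretreated with 50 µM BAPTA-AM for 10 min or injected with K-BAPTA.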

[2] = biological target: Glutamate receptor 1 (Rattus norvegicus) (UniProt P19490); experiment: Activity at rat recombinant GluA1 receptor expressed in Xenopus oocytes assessed as effect on glutamate-induced response by two-electrode voltage clamp technique; format: cell-based; settings: Oocyte
In short: (§2)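 Oocytes injected with 1–5 ng cRNA, kept in Barth's solution at 15°C for 2–5 days. Clamped at -40 mV in 90 NaCl, 1.0 KCl, 0.5 BaCl₂, 0.005 EDTA, 10 HEPES (mM), pH 7.4, 23°C. Receptors activated by 100 µM glutamate with compound co-applied. GluK2 oocytes pretreated with 10 µM concanavalin A for 10 min. DMSO 0.05–0.5% final.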

[3] = biological target: Glutamate receptor ionotropic, kainate 2 (Rattus norvegicus) (UniProt P42260); experiment: Activity at rat recombinant GluK2 receptor expressed in Xenopus oocytes assessed as effect on glutamate-induced response by two-electrode voltage clamp technique; format: cell-based; settings: Oocyte; in short: as §2
[4] = biological target: Glutamate NMDA receptor; Grin1/Grin2b (Rattus norvegicus) (UniProt P35439+Q00960); experiment: Activity at rat recombinant GluN1/GluN2B receptor expressed in Xenopus oocytes assessed as potentiation of glycine/glutamate-induced effect at 100 uM by two-electrode voltage clamp technique relative to control; format: cell-based; settings: Oocyte; in short: as §1
[5] = biological target: Ionotropic glutamate receptor NMDA 1/2D (Rattus norvegicus, UniProt P35439+Q62645); experiment: Activity at rat recombinant GluN1/GluN2D receptor assessed as potentiation of glycine/glutamate-induced activation by two-electrode voltage clamp technique; format: protein-complex assay
[6] = biological target: Glutamate NMDA receptor; Grin1/Grin2c (Rattus norvegicus, UniProt P35439+Q00961); experiment: Activity at rat recombinant GluN1/GluN2C receptor assessed as potentiation of glycine/glutamate-induced activation by two-electrode voltage clamp technique; format: protein-complex assay
[7] = biological target: Glutamate NMDA receptor; Grin1/Grin2c (Rattus norvegicus) (UniProt P35439+Q00961); experiment: Activity at rat recombinant GluN1/GluN2C receptor expressed in Xenopus oocytes assessed as potentiation of glycine/glutamate-induced activation at 100 uM by two-electrode voltage clamp technique relative to control; format: cell-based; settings: Oocyte; in short: as §1

Sequence of Ionotropic glutamate receptor NMDA 1/2D (Q62645 whole entry, other chains not shown): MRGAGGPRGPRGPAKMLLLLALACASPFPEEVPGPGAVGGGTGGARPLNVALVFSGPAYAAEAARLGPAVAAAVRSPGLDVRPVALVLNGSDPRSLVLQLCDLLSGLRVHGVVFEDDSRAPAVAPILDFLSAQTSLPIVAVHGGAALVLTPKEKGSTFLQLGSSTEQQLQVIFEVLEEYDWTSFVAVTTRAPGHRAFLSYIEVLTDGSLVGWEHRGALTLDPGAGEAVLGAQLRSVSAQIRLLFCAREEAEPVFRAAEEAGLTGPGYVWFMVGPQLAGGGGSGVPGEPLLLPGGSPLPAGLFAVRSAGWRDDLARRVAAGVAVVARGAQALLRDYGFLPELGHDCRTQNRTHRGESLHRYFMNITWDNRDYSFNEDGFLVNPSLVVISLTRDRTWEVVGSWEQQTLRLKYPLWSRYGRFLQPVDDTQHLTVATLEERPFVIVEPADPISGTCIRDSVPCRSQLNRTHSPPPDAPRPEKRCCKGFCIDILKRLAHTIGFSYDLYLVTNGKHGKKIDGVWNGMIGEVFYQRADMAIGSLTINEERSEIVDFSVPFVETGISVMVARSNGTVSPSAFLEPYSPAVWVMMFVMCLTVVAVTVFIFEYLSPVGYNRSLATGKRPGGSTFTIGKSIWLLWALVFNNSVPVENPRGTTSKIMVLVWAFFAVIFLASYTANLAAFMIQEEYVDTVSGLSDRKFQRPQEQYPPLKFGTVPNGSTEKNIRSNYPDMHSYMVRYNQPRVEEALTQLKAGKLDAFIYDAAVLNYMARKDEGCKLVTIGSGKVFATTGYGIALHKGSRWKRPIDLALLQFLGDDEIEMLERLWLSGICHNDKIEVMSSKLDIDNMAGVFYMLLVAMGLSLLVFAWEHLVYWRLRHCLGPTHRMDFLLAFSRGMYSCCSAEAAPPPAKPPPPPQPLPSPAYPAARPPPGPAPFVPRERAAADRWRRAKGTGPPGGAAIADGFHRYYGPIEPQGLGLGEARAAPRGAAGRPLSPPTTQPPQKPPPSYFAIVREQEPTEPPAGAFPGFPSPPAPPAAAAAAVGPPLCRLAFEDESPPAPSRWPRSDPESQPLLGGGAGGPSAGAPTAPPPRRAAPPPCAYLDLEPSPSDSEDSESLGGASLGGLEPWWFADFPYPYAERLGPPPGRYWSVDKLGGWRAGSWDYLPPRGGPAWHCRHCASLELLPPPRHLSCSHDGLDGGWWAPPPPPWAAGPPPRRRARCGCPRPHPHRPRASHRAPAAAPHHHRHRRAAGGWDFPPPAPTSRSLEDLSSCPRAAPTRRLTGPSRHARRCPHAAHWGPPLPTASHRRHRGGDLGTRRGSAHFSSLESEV
Sequence of Glutamate receptor 1 (Rattus norvegicus) (P19490 whole entry): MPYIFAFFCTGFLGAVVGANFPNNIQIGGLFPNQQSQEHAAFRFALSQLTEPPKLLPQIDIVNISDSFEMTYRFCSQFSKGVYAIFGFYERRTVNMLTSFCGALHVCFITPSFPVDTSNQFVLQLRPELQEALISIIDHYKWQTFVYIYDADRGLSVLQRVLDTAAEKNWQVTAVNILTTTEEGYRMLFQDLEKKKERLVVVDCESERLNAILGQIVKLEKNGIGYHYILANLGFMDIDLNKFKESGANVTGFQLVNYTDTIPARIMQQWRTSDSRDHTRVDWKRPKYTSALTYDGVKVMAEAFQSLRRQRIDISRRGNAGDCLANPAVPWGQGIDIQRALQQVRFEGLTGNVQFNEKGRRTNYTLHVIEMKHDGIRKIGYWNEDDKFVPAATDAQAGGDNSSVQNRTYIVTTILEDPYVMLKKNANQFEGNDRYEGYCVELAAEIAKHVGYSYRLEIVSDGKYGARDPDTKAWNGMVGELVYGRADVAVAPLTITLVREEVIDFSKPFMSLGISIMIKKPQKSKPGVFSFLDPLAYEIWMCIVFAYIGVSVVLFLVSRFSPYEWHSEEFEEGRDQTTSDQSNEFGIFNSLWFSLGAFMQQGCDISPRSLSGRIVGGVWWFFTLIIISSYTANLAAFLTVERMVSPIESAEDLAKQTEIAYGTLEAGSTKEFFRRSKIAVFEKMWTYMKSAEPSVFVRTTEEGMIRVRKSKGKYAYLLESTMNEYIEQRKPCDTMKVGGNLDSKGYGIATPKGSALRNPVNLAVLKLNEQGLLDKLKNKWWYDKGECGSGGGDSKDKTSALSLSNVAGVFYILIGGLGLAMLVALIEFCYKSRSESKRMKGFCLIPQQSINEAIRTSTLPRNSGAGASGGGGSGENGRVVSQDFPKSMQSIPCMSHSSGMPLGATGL
Sequence of Glutamate receptor ionotropic, kainate 2 (Rattus norvegicus) (P42260 whole entry): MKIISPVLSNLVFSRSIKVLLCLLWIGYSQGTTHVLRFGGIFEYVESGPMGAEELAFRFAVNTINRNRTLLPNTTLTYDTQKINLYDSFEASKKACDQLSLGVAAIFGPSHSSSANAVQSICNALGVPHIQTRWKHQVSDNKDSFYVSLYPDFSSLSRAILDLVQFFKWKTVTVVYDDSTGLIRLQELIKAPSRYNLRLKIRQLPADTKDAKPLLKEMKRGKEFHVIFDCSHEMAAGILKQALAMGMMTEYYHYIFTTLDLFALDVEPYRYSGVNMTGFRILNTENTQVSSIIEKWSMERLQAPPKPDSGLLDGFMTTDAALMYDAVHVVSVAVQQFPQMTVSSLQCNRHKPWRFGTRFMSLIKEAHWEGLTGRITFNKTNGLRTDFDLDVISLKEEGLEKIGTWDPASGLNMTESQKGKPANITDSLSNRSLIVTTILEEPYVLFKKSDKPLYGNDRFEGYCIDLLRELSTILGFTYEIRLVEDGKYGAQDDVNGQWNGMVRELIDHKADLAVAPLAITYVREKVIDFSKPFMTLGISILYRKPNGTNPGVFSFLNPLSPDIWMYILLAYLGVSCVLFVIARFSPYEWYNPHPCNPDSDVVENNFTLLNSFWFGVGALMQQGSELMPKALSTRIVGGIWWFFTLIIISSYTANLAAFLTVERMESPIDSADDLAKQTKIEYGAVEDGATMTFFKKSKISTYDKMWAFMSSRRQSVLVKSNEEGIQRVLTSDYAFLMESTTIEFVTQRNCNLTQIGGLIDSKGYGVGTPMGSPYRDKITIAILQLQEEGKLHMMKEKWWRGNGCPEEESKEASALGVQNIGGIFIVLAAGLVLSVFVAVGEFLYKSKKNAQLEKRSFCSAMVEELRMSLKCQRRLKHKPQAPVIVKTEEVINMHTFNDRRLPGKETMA

Activity [2] | pEC50 [5] | pEC50 [6] | SMILES | other results
inactive |  |  | COc1cc2c(cc1OC)CN(C(=O)c1ccccc1)CC2 | 
inactive | 4.96 | 4.92 | COc1ccc(OCC2c3cc(OC)c(OC)cc3CCN2C(=O)c2ccccc2)cc1 (racemic) | Activity [3]: inactive; Activity [4]: Active
 | 4.92 | 5.24 | COc1ccc(OCC2c3cc(OC)c(OC)cc3CCN2C(=O)c2cccc(OC)c2)cc1 (racemic) | Activity [4]: Active
 | 4.62 | 4.68 | COc1ccc(OCC2c3cc(OC)c(OC)cc3CCN2C(=O)c2ccc(Cl)c(Cl)c2)cc1 (racemic) | 
inactive | 4.46 | 4.46 | COc1ccc(/C=C/C2c3cc(OC)c(OC)cc3CCN2C(=O)c2ccccc2)cc1 (racemic) | 
inactive | 5.55 | 5.55 | COc1ccc(/C=C/C2c3cc(OC)c(OC)cc3CCN2C(=O)c2cccc(Br)c2)cc1 (racemic) | 
 | 5.31 | 5.40 | COc1ccc(OCC2c3cc(OC)c(OC)cc3CCN2C(=O)c2cccc(I)c2)cc1 (racemic) | 
 | 5.44 | 5.54 | COc1ccc(OCC2c3cc(OC)c(OC)cc3CCN2C(=O)c2cccc(-c3ccccc3)c2)cc1 (racemic) | 
 | 5.27 | 5.43 | COc1ccc(OCC2c3cc(OC)c(OC)cc3CCN2C(=O)c2cccc(C(Cl)Cl)c2)cc1 (racemic) | 
inactive | 5.11 | 4.54 | COc1ccc(OCC2c3cc(OC)c(OC)cc3CCN2C(=O)c2cccc(C#N)c2)cc1 (racemic) | 
 |  | 5.05 | COc1ccc(OCC2c3cc(OC)c(OC)cc3CCN2C(=O)c2cccs2)cc1 (racemic) | 
 |  | 4.64 | CCc1ccc(OCC2c3cc(OC)c(OC)cc3CCN2C(=O)c2ccccc2)cc1 (racemic) | 
 |  | 4.46 | COc1cc2c(cc1OC)C(COc1ccc(N(C)C)cc1)N(C(=O)c1cccc(Cl)c1)CC2 (racemic) | 
 |  | 4.92 | COc1cc2c(cc1OC)C(COc1ccc(N(C)C)cc1)N(C(=O)c1cccc(Br)c1)CC2 (racemic) | 
 | 5.47 | 5.49 | COc1ccc(OCC2c3cc4c(cc3CCN2C(=O)c2cccc(Br)c2)OCO4)cc1 (racemic) | 
 | 4.85 | 5.00 | COc1ccc(OCC2c3c(cc(OC)cc3OC)CCN2C(=O)c2ccccc2)cc1 (racemic) | 
 | 5.24 | 5.12 | COc1ccc(OCC2c3ccc(OC)cc3CCN2C(=O)c2ccccc2)cc1 (racemic) | 
inactive | 5.54 | 5.70 | COc1ccc(OCC2c3ccc(OC)cc3CCN2C(=O)c2cccc(Br)c2)cc1 (racemic) | 
 | 5.96 | 6.05 | COc1ccc(OCC2c3cc(C)c(C)cc3CCN2C(=O)c2cccc(Br)c2)cc1 (racemic) | 
 | 5.64 | 6.15 | COc1ccc(OCC2c3ccc(OCc4ccccc4)cc3CCN2C(=O)c2ccccc2)cc1 (racemic) | 
 | 6.40 | 6.40 | COc1ccc(OCC2c3ccc(OCc4ccccc4)cc3CCN2C(=O)c2cccc(Cl)c2)cc1 (racemic) | 
inactive | 4.82 | 4.96 | COc1ccc(CCC2c3cc(OC)c(OC)cc3CCN2C(=O)c2cccc(Br)c2)cc1 (racemic) | 
inactive | 5.77 | 5.82 | COc1ccc(/C=C/C2c3ccc(OC)cc3CCN2C(=O)c2cccc(Br)c2)cc1 (racemic) | 
inactive |  |  | COc1ccc(CCC2c3cc(OC)c(OC)cc3CCN2C(=O)c2cccc(Cl)c2)cc1 (racemic) | 
inactive |  |  | COc1ccc(OCC2c3cc(OC)c(OC)cc3CCN2C(=O)CN2CCOCC2)cc1 (racemic) | 

More lines, now with the values behind:

SMILES | Activity [2] | pEC50 [5] | pEC50 [6] | other results
COc1cc2c(cc1OC)CN(C(=O)c1cccc(Br)c1)CC2 |  |  |  | Activity [1]: 70%
COc1ccc(OCC2c3cc(OC)c(OC)cc3CCN2C(=O)c2cccc(C)c2)cc1 (racemic) |  | 5.26 | 5.21 | 
COc1ccc(OCC2c3cc(OC)c(OC)cc3CCN2C(=O)c2ccc(Cl)cc2)cc1 (racemic) |  |  | 5.39 | 
COc1ccc(OCC2c3cc(OC)c(OC)cc3CCN2C(=O)c2cccc(Br)c2)cc1 (racemic) | inactive | 5.66 | 6.05 | Activity [3]: inactive
COc1ccc(OCC2c3cc(OC)c(OC)cc3CCN2C(=O)c2cccc([N+](=O)[O-])c2)cc1 (racemic) |  | 4.89 | 4.96 | Activity [1]: 70%
COc1ccc(OCC2c3cc(OC)c(OC)cc3CCN2C(=O)c2cccc(Cl)c2Cl)cc1 (racemic) |  |  | 5.85 | 
COc1ccc(OCC2c3cc(OC)c(OC)cc3CCN2C(=S)Nc2cccc(C)c2)cc1 (racemic) |  | 5.31 | 5.28 | 
COc1ccc(/C=C/C2c3cc(OC)c(OC)cc3CCN2C(=O)c2cccc(Cl)c2)cc1 (racemic) |  | 5.89 | 5.96 | 
COc1ccc(/C=C/C2c3ccc(OC)cc3CCN2C(=O)c2cccc(Cl)c2)cc1 (racemic) | inactive | 6.00 | 6.00 | 
COc1ccc(OCC2c3cc(OC)c(OC)cc3CCN2C(=O)c2cc(Cl)cc(Cl)c2)cc1 (racemic) | inactive | 5.72 | 5.32 | 
COc1ccc(OCC2c3cc(OC)c(OC)cc3CCN2C(=O)c2ccc(F)c(Cl)c2)cc1 (racemic) |  | 5.28 | 5.28 | 
COc1ccc(OCC2c3cc(OC)c(OC)cc3CCN2C(=O)c2cccc(F)c2)cc1 (racemic) | inactive | 5.15 | 5.14 | Activity [3]: inactive
COc1ccc(OCC2c3cc(OC)c(OC)cc3CCN2C(=O)c2cccc(CCl)c2)cc1 (racemic) | inactive |  | 4.77 | Activity [4]: Active
COc1cc2c(cc1OC)C(COc1ccc(SC)cc1)N(C(=O)c1cccc(Cl)c1)CC2 (racemic) |  | 5.28 | 5.29 | 
COc1ccc(OCC2c3cc4c(cc3CCN2C(=O)c2cccc(Cl)c2)OCO4)cc1 (racemic) | inactive | 5.13 | 4.80 | 
COc1ccc(OCC2c3c(cc(OC)cc3OC)CCN2C(=O)c2cccc(Cl)c2)cc1 (racemic) |  | 5.04 |  | 
COc1ccc(OCC2c3c(cc(OC)cc3OC)CCN2C(=O)c2cccc(Br)c2)cc1 (racemic) |  | 5.11 | 5.05 | 
COc1ccc(OCC2c3ccc(OC)cc3CCN2C(=O)c2cccc(C(C)=O)c2)cc1 (racemic) |  | 4.49 | 4.68 | 
COc1ccc(OCC2c3cc(C)c(C)cc3CCN2C(=O)c2cccc(Cl)c2)cc1 (racemic) |  | 5.82 | 5.85 | 
COc1ccc(OCC2c3ccc(C)cc3CCN2C(=O)c2ccccc2)cc1 (racemic) |  |  | 4.62 | 
COc1ccc(OCC2c3ccc(C)cc3CCN2C(=O)c2cccc(Cl)c2)cc1 (racemic) |  | 5.33 | 5.30 | 
COc1ccc(OCC2c3ccc(C)cc3CCN2C(=O)c2cccc(Br)c2)cc1 (racemic) |  | 5.44 | 5.49 | 
CCOc1ccc(OCC2c3cc(OC)c(OC)cc3CCN2C(=O)c2cccc(Br)c2)cc1 (racemic) |  |  |  | Activity [4]: Active
CCOc1ccc(OCC2c3cc(OC)c(OC)cc3CCN2C(=O)c2cccc(Cl)c2)cc1 (racemic) |  |  |  | Activity [4]: Active
COC(=O)c1ccc(OCC2c3cc(OC)c(OC)cc3CCN2C(=O)c2cccc(Cl)c2)cc1 (racemic) |  |  |  | Activity [4]: Active
COc1ccc(OCC2c3cc(OC)c(OC)cc3CCN2C(=O)N2CCOCC2)cc1 (racemic) |  |  |  | Activity [4]: Active
COc1ccc(OCC2c3cc(OC)c(OC)cc3CCN2C(=O)c2ccc3ccccc3c2)cc1 (racemic) | inactive |  |  | Activity [7]: 136%
COc1ccc(OCC2c3cc(OC)c(OC)cc3CCN2C(=O)c2ccccc2C)cc1 (racemic) |  |  |  | Activity [1]: 70%
COc1ccc(OCC2c3cc4c(cc3CCN2C(=O)c2ccccc2)OCO4)cc1 (racemic) |  |  |  | Activity [1]: 70%
COc1ccc(OCC2c3ccc(OC)cc3CCN2C(=O)c2cccc(Cl)c2)cc1 (racemic) | inactive |  |  | 
